Experimental data published in ChEMBL document CHEMBL1806443, “Novel imidazo[4,5-b]pyridine and triaza-benzo[c]fluorene derivatives: synthesis, antiproliferative activity and DNA binding studies” (Eur J Med Chem, 2011).
Active and inactive are the calls of the source. The calls are words filed in the database; no cut-off is given here.

Tests used:
MIA PaCa-2 [1] = assay: Antiproliferative activity against human MIAPaCa2 cells after 72 hrs by MTT assay; assay type: functional, cell-based
How it was run: (§1)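 Monolayer cells in DMEM with 10% FBS, 2 mM L-glutamine, penicillin and streptomycin at 37 °C, 5% CO2. Seeded at 3000-6000 cells/well by doubling time on day 0. Five 10-fold dilutions (0.01–100 µM) were added and incubated 72 h. MTT read-out, converted to percentage growth. IC50 by linear regression between bracketing concentrations. Quadruplicate points, three independent experiments, ANOVA/Tukey p<0.05.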

WI-38 [2] = assay: Antiproliferative activity against human WI38 cells after 72 hrs by MTT assay; assay type: cell-based; how it was run: as §1
SW-620 [3] = assay: Cytostatic activity against human SW620 cells at 1 to 10 uM after 72 hrs by MTT assay; assay type: functional, cell-based
How it was run: (§2)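 Monolayers in DMEM with 10% FBS, 2 mM L-glutamine, penicillin and streptomycin (37 °C, 5% CO2) were seeded at 3000–6000 cells/well on day 0. Five 10-fold dilutions (0.01–100 µM) were added, followed by 72-h incubation and MTT read-out. Absorbances were converted to percentage growth by the NIH formulae. Each point was run in quadruplicate in three experiments; ANOVA with Tukey test.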

HeLa [4] = assay: Antiproliferative activity against human HeLa cells after 72 hrs by MTT assay; assay type: functional, cell-based; how it was run: as §1
HEp-2 [5] = assay: Antiproliferative activity against human Hep2 cells after 72 hrs by MTT assay; assay type: functional, cell-based; how it was run: as §1
SK-BR-3 [6] = assay: Antiproliferative activity against human SKBR3 cells after 72 hrs by MTT assay; assay type: functional, cell-based; how it was run: as §1
MIA PaCa-2 [7] = assay: Cytostatic activity against human MIAPaCa2 cells at 1 to 10 uM after 72 hrs by MTT assay; assay type: functional, cell-based; how it was run: as §2
HeLa [8] = assay: Cytostatic activity against human HeLa cells at 1 to 10 uM after 72 hrs by MTT assay; assay type: functional, cell-based; how it was run: as §2
SW-620 [9] = assay: Antiproliferative activity against human SW620 cells after 72 hrs by MTT assay; assay type: functional, cell-based; how it was run: as §1
MCF7 [10] = assay: Antiproliferative activity against human MCF7 cells after 72 hrs by MTT assay; assay type: functional, cell-based; how it was run: as §1
SK-BR-3 [11] = assay: Cytostatic activity against human SKBR3 cells at 1 to 10 uM after 72 hrs by MTT assay; assay type: functional, cell-based; how it was run: as §2
MCF7 [12] = assay: Cytostatic activity against human MCF7 cells at 1 to 10 uM after 72 hrs by MTT assay; assay type: functional, cell-based; how it was run: as §2
WI-38 [13] = assay: Cytostatic activity against human WI38 cells at 1 to 10 uM after 72 hrs by MTT assay; assay type: ADME, cell-based; details: wi-38, 72 h; how it was run: as §2
HEp-2 [14] = assay: Cytostatic activity against human Hep2 cells at 1 to 10 uM after 72 hrs by MTT assay; assay type: functional, cell-based; how it was run: as §2
SW-620 [15] = assay: Antiproliferative activity against human SW620 cells at 0.1 to 10 uM after 72 hrs by MTT assay; assay type: functional, cell-based; how it was run: as §1
SK-BR-3 [16] = assay: Antiproliferative activity against human SKBR3 cells at 0.1 to 10 uM after 72 hrs by MTT assay; assay type: functional, cell-based; how it was run: as §1
MCF7 [17] = assay: Antiproliferative activity against human MCF7 cells at 0.1 to 10 uM after 72 hrs by MTT assay; assay type: functional, cell-based; how it was run: as §1
WI-38 [18] = assay: Antiproliferative activity against human WI38 cells at 0.1 to 10 uM after 72 hrs by MTT assay; assay type: cell-based; details: wi-38, 72 h; how it was run: as §1
MIA PaCa-2 [19] = assay: Antiproliferative activity against human MIAPaCa2 cells at 0.1 to 10 uM after 72 hrs by MTT assay; assay type: functional, cell-based; how it was run: as §1
HeLa [20] = assay: Antiproliferative activity against human HeLa cells at 0.1 to 10 uM after 72 hrs by MTT assay; assay type: functional, cell-based; how it was run: as §1
HEp-2 [21] = assay: Antiproliferative activity against human Hep2 cells at 0.1 to 10 uM after 72 hrs by MTT assay; assay type: functional, cell-based; how it was run: as §1

| SMILES | IC50 (MIA PaCa-2 [1]; Homo sapiens, MIA PaCa-2, 72 h) | IC50 (WI-38 [2]; Homo sapiens, WI-38, 72 h) | Activity (SW-620 [3]) | IC50 (HeLa [4]; Homo sapiens, HeLa, 72 h) | IC50 (HEp-2 [5]; Homo sapiens, HEp-2, 72 h) | IC50 (SK-BR-3 [6]; Homo sapiens, SK-BR-3, 72 h) | Activity (MIA PaCa-2 [7]) | Activity (HeLa [8]) | IC50 (SW-620 [9]; Homo sapiens, SW-620, 72 h) | IC50 (MCF7 [10]; Homo sapiens, MCF7, 72 h) | Activity (SK-BR-3 [11]) | Activity (MCF7 [12]) | Activity (WI-38 [13]) | Activity (HEp-2 [14]) | other results |
| --- | --- | --- | --- | --- | --- | --- | --- | --- | --- | --- | --- | --- | --- | --- | --- |
| Clc1ccccc1/C=C/c1nc2ncccc2[nH]1 | 59.1 µM | > 100 µM | Active | 31.6 µM | 29.3 µM | 5.79 µM | Active | Active | 50.9 µM | 25.6 µM | Active | Active | Toxic | Active | – |
| Nc1ccc2c(ccc3nc4ncc(Br)cc4n32)c1 [listing 1 of 3 here] | – | – | Active | – | – | – | Active | Active | – | – | Active | Active | – | Active | – |
| O=[N+]([O-])c1ccc(Cl)c(/C=C/c2nc3ncc(Br)cc3[nH]2)c1 | 30.6 µM | 6.48 µM | Active | 3.68 µM | 0.91 µM | 59.9 µM | Active | Active | 7.99 µM | 8.81 µM | Active | Active | Toxic | Active | – |
| C(=C\c1nc2ncccc2[nH]1)/c1ccccc1 | 4.39 µM | 3.87 µM | Active | 2.22 µM | 3.89 µM | 2.06 µM | Active | Active | 4.64 µM | 7.57 µM | Active | Active | Toxic | Active | – |
| Nc1ccc2c(ccc3nc4ncc(Br)cc4n32)c1 [listing 2 of 3 here] | 33 µM | 85.4 µM | – | 30.9 µM | 14.1 µM | 7.76 µM | – | – | 38.6 µM | 61.7 µM | – | – | Toxic | – | – |
| Nc1ccc2c(ccc3nc4ncccc4n32)c1 | – | – | – | – | – | – | – | – | – | – | – | – | – | – | IC50 (MIA PaCa-2 [1]; mia paca-2): 43.4 µM; IC50 (HeLa [4]; hela): 27.2 µM; IC50 (HEp-2 [5]; hep-2): 26.7 µM; IC50 (SK-BR-3 [6]; sk-br-3): 3.64 µM; IC50 (SW-620 [9]; sw-620): 25.9 µM; IC50 (MCF7 [10]; mcf7): 56 µM |
| O=[N+]([O-])c1ccc(Cl)c(/C=C/c2nc3ncccc3[nH]2)c1 | 38.8 µM | 61.6 µM | – | 45.1 µM | 49.4 µM | 1.8 µM | – | – | 52 µM | 53.6 µM | – | – | – | – | – |
| O=[N+]([O-])c1ccc2c(ccc3nc4ncc(Br)cc4n32)c1 | 63.5 µM | > 100 µM | – | 13.4 µM | 31.1 µM | 8.11 µM | – | – | 61.2 µM | > 100 µM | – | – | – | – | – |
| O=c1[nH]cc(F)c(=O)[nH]1 [FLUOROURACIL] | 11.5 µM | 18.5 µM | – | 10.3 µM | > 100 µM | 38.2 µM | – | – | 3.38 µM | 42 µM | – | – | – | – | – |
| N#Cc1ccc2ccc3nc4ncccc4n3c2c1 | > 100 µM | 51.5 µM | – | 39.5 µM | 47.3 µM | 67.7 µM | – | – | > 100 µM | > 100 µM | – | – | – | – | – |
| C[n+]1cccc2c1nc1ccc3cc([N+](=O)[O-])ccc3n12 | > 100 µM | > 100 µM | – | 11.4 µM | 31.5 µM | 33.6 µM | – | – | 26.7 µM | > 100 µM | – | – | – | – | – |
| N#Cc1ccc(/C=C/c2nc3ncccc3[nH]2)cc1 | > 100 µM | > 100 µM | – | 47.1 µM | 84.9 µM | 86.6 µM | – | – | > 100 µM | 12.9 µM | – | – | – | – | – |
| Brc1cnc2nc3ccc4ccc(C5=NCCN5)cc4n3c2c1.Cl | 4.74 µM | 3.71 µM | Active | 1.1 µM | 4.01 µM | 5.52 µM | Active | Active | 3.67 µM | 8.43 µM | Active | Active | Toxic | Active | Activity (SW-620 [15]): Active; Activity (SK-BR-3 [16]): Active; Activity (MCF7 [17]): Active; Activity (WI-38 [18]): Toxic; Activity (MIA PaCa-2 [19]): Active; Activity (HeLa [20]): Active; Activity (HEp-2 [21]): Active |
| Clc1cccnc1/C=C/c1nc2ncccc2[nH]1 | > 100 µM | > 100 µM | – | > 100 µM | > 100 µM | 53.1 µM | – | – | > 100 µM | > 100 µM | – | – | – | – | – |
| N#Cc1ccc(/C=C/c2nc3ncc(Br)cc3[nH]2)cc1 | 8.17 µM | 6.76 µM | Active | 2.88 µM | 5.69 µM | 4.31 µM | Active | Active | 7.11 µM | 7.82 µM | Active | Active | Toxic | Active | – |
| c1ccc2c(c1)ccc1nc3ncccc3n12 [7,8,11b-triazabenzo[c]fluorene] | 80.5 µM | 47.4 µM | – | 14.3 µM | 52.3 µM | 83.5 µM | – | – | 78.3 µM | 75.5 µM | – | – | – | – | – |
| O=[N+]([O-])c1ccc2c(ccc3nc4ncccc4n32)c1 | > 100 µM | 75.7 µM | – | 52.8 µM | > 100 µM | 42.7 µM | – | – | > 100 µM | > 100 µM | – | – | – | – | – |
| Nc1ccc2c(ccc3nc4ncc(Br)cc4n32)c1 [listing 3 of 3 here] | – | – | – | – | – | – | – | – | – | – | – | – | – | – | IC50 (MIA PaCa-2 [1]; mia paca-2): 40.3 µM; IC50 (WI-38 [2]; wi-38): 85.1 µM; IC50 (HeLa [4]; hela): 37.7 µM; IC50 (HEp-2 [5]; hep-2): 21.6 µM; IC50 (SK-BR-3 [6]; sk-br-3): 7.56 µM; IC50 (SW-620 [9]; sw-620): 40.7 µM; IC50 (MCF7 [10]; mcf7): 67.3 µM |
| c1cnc2ccc3nc4ncccc4n3c2c1 | > 100 µM | > 100 µM | – | > 100 µM | > 100 µM | > 100 µM | – | – | > 100 µM | > 100 µM | – | – | – | – | – |
